Assay results published in ChEMBL document CHEMBL2331117 (J Med Chem, 2013).
Calls of active or inactive are those of the source. No cut-off for these calls is given here.

Key:
[1] = Plasma concentration in athymic mouse plasma xenografted with human MCF7 cells at 100 mg/kg, po after 1 hr; assay type: ADME, organism-based; set-up: dose 100 mg/kg, route oral
Summary of the method: (§1)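 MCF-7 cells (5 × 10^6, in 50% cold HBSS/50% growth-factor-reduced matrigel) were implanted subcutaneously in the hindflank of 5–8 week old female nude mice. At 40–150 mg tumour size, mice received a single oral dose of 100 mg/kg, and plasma was sampled at the listed times after dosing.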

Mus musculus [2] = test: In vivo inhibition of mTORC1-mediated phosphorylation of pS6 at (serine 240/244) in human MCF7 cells xenografted into athymic nude mouse at 100 mg/kg, po after 24 hrs by Western blotting analysis relative to control; assay type: functional; conditions: MCF7, 24 h
Summary of the method: (§2)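 MCF-7 cells (DMEM, 10% FBS) were implanted subcutaneously at 5 × 10^6 cells in 50% cold HBSS/50% growth-factor-reduced matrigel into the hindflank of 5−8 week old female nude mice. At tumor size 40−150 mg, mice received a single oral dose of 100 mg/kg. Tumor lysates were pooled per group. Phospho-AKT (S473, T308), p70S6K (T389), S6 (S240/244) and 4E-BP1 (T37/46) were measured by Western blot normalized to α-tubulin.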

Mus musculus [3] = test: In vivo inhibition of mTORC1-mediated phosphorylation of pS6 at (serine 240/244) in human MCF7 cells xenografted into athymic nude mouse at 100 mg/kg, po after 8 hrs by Western blotting analysis relative to control; assay type: functional; conditions: MCF7, 8 h; summary of the method: as §2
Mus musculus [4] = test: In vivo inhibition of mTORC2-mediated phosphorylation of AKT at serine 473 in human MCF7 cells xenografted into athymic nude mouse at 100 mg/kg, po after 1 hr by Western blotting analysis relative to control; assay type: functional; conditions: MCF7, 1 h; summary of the method: as §2
Mus musculus [5] = test: In vivo inhibition of mTORC1-mediated phosphorylation of 4EBP1 at ([…]) in human PC3 cells xenografted into athymic nude mouse at 100 mg/kg, po after 32 hrs by Western blotting analysis relative to control; assay type: functional; conditions: PC-3, 32 h
Summary of the method: (§3)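 PC-3 cells grown in DMEM with 20% FBS were implanted subcutaneously at 3 × 10^6 cells in ice-cold HBSS into the hindflank of 5−8 week old male nude mice. At tumor size 200−500 mg, mice received a single oral dose of 100 mg/kg. Plasma and tumors were collected at 1, 4, 8, 16, 24 and 32 h. Tumor lysates from each group (n = 5) were pooled. Phospho-proteins were quantified by Western blot and normalized to α-tubulin.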

[6] = target: Tyrosine-protein kinase JAK2 (Homo sapiens, UniProt O60674); test: Inhibition of JAK2 (unknown origin)
[7] = target: Receptor tyrosine-protein kinase erbB-2 (Homo sapiens, UniProt P04626); test: Inhibition of ERBB2 (unknown origin)
Sequence of Receptor tyrosine-protein kinase erbB-2 (P04626 whole entry): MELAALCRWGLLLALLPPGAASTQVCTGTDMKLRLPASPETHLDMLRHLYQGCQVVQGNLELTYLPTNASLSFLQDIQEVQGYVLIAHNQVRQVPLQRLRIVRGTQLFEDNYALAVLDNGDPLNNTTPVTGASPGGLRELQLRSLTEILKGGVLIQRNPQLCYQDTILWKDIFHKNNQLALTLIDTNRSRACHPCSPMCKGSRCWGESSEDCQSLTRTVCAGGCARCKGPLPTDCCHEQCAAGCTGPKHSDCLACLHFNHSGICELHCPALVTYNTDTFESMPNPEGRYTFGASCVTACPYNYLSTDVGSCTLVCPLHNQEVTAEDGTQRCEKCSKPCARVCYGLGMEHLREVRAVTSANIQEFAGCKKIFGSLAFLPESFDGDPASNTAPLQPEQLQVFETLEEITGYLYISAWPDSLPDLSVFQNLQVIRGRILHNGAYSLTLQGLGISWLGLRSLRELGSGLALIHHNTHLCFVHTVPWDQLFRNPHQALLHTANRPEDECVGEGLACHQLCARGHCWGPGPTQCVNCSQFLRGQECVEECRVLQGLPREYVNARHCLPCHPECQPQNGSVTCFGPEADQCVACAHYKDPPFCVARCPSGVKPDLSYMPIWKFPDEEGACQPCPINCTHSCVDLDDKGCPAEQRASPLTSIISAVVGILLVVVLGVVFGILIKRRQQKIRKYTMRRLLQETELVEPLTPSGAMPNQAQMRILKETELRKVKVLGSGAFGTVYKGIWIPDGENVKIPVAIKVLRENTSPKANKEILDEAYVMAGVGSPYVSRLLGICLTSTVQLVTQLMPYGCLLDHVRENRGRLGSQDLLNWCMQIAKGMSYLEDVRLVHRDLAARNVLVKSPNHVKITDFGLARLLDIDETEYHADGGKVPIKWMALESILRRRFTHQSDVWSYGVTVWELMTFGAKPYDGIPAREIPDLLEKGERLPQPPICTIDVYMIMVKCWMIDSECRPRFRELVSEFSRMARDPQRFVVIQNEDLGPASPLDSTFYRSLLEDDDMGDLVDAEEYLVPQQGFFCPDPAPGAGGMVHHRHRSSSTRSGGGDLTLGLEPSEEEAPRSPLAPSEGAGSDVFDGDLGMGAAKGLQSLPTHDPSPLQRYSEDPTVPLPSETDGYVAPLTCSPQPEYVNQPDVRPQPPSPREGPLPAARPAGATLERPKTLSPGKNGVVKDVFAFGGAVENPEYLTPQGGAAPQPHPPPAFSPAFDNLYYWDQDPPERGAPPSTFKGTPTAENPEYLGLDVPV
Summary of the method: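 Part of a 141-protein-kinase selectivity panel run either in house or by an outside contract lab. IC50 is reported as the average of at least two determinations.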

[8] = target: RAF proto-oncogene serine/threonine-protein kinase (Homo sapiens, UniProt P04049); test: Inhibition of cRAF (unknown origin)
Sequence of RAF proto-oncogene serine/threonine-protein kinase (P04049 whole entry): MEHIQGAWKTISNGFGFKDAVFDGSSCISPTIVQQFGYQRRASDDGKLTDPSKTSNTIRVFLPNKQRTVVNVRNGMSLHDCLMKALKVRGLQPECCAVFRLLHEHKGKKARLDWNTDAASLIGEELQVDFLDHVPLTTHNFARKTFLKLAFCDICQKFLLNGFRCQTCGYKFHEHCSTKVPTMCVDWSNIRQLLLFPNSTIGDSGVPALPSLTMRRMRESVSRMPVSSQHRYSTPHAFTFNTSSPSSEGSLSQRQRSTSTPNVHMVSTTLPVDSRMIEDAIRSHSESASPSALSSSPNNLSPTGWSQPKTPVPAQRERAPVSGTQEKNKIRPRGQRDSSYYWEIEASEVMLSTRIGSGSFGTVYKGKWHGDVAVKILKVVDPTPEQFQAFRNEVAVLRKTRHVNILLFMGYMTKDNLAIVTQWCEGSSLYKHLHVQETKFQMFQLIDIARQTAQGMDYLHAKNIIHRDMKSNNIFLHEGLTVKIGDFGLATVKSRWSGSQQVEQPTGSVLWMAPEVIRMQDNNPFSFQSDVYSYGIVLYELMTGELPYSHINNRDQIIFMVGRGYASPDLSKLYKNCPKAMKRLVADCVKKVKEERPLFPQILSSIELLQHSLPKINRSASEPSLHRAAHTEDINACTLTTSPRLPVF

[9] = target: Serine/threonine-protein kinase mTOR (Homo sapiens) (UniProt P42345); test: Competitive inhibition of mTOR (unknown origin) in presence of ATP
[10] = Oral bioavailability in cynomolgus monkey at 3 mg/kg; assay type: ADME, organism-based, Macaca fascicularis; conditions: in vivo
Summary of the method: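 Male cynomolgus monkeys received 3 mg/kg intravenously and by oral gavage as a solution in EPW (5% ethanol/45% PEG400/water + 1:1.5 HCl m/m).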

[11] = Volume of distribution at steady state in Beagle dog at 3 mg/kg, iv; assay type: ADME, organism-based, Canis lupus familiaris; set-up: dose 3 mg/kg, route intravenous; conditions: in vivo, read-out: Vdss
[12] = Clearance in cynomolgus monkey at 3 mg/kg, iv; assay type: ADME, organism-based, Macaca fascicularis; set-up: dose 3 mg/kg, route intravenous; conditions: in vivo
Summary of the method: (§4)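 Single-dose PK: female athymic nude mice (10 mg/kg), female CD rats and male beagle dogs (3 mg/kg), male cynomolgus monkeys (3 mg/kg), given iv and by oral gavage. Solution in EPW (5% ethanol/45% PEG400/water), with 1:2 HCl (m/m) for mouse, rat and dog and 1:1.5 HCl (m/m) for monkey. Plasma levels followed over 24 h.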

[13] = Half life in cynomolgus monkey at 3 mg/kg, iv; assay type: ADME, organism-based, Macaca fascicularis; set-up: dose 3 mg/kg, route intravenous; conditions: in vivo; summary of the method: as §4
[14] = AUC (0 to infinity) in cynomolgus monkey at 3 mg/kg, iv; assay type: ADME, organism-based, Macaca fascicularis; set-up: time infinity, dose 3 mg/kg, route intravenous; conditions: plasma; summary of the method: as §4
[15] = AUC (0 to infinity) in cynomolgus monkey at 3 mg/kg, po; assay type: ADME, organism-based, Macaca fascicularis; set-up: dose 3 mg/kg, route oral, time infinity; conditions: plasma; summary of the method: as §4
[16] = AUC (0 to infinity) in athymic nude mouse at 10 mg/kg, iv; assay type: ADME, organism-based; set-up: time infinity, dose 10 mg/kg, route intravenous; conditions: plasma; summary of the method: as §4
Plasma [17] = test: Plasma concentration in athymic mouse plasma xenografted with human MCF7 cells at 100 mg/kg, po after 24 hrs; assay type: ADME, organism-based; set-up: dose 100 mg/kg, route oral; conditions: in vivo, BLD = below limit of detection; summary of the method: as §1
Plasma [18] = test: Plasma concentration in athymic mouse plasma xenografted with human MCF7 cells at 100 mg/kg, po after 32 hrs; assay type: ADME, organism-based; set-up: dose 100 mg/kg, route oral; conditions: in vivo, BLD = below limit of detection; summary of the method: as §1
[19] = Metabolic stability in rat liver microsomes after 30 mins; assay type: ADME, Microsome; conditions: read-out: Stability
[20] = Metabolic stability in dog liver microsomes after 30 mins; assay type: ADME, Canis lupus familiaris, Microsome; conditions: read-out: Stability
[21] = Plasma protein binding in mouse at 5 uM; assay type: ADME, cell-free; conditions: read-out: PPB (converted)
[22] = Plasma protein binding in dog at 5 uM; assay type: ADME, cell-free, Canis lupus familiaris; conditions: read-out: PPB (converted)
[23] = Apparent permeability across MDCK cells; assay type: ADME, cell-based, Canis lupus familiaris; conditions: dog
Casein kinase II = Casein kinase II (Homo sapiens, UniProt P19784+P67870+P68400); test: Inhibition of CK2 (unknown origin); assay type: protein-complex assay
Sequence of Casein kinase II (P67870 whole entry): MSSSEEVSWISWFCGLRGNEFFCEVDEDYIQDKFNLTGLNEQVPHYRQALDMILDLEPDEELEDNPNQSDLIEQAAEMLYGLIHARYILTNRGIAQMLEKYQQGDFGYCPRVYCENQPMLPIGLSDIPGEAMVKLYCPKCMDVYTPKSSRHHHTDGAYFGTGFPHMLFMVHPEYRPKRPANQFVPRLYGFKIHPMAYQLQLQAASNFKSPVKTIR
Sequence of Casein kinase II (P68400 whole entry): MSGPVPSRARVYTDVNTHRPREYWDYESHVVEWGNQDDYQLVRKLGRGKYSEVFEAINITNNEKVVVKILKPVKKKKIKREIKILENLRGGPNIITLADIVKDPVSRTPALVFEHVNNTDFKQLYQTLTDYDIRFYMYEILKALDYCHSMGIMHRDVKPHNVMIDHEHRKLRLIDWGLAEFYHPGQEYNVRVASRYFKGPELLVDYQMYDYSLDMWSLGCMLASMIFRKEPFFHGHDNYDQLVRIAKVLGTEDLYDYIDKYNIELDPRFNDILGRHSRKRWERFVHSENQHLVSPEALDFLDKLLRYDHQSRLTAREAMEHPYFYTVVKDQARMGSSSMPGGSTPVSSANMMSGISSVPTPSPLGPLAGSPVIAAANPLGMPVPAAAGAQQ
Sequence of Casein kinase II (P19784 whole entry): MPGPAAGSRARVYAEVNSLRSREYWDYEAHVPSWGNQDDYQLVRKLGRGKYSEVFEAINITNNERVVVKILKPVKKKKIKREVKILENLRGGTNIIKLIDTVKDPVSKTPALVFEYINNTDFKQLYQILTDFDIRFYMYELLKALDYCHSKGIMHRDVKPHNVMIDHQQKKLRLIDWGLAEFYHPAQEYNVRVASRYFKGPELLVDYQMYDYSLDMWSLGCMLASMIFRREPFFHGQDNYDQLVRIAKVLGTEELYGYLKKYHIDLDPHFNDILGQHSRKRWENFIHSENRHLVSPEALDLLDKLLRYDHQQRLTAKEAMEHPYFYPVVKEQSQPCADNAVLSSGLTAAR

[24] = target: Platelet-derived growth factor receptor beta (Homo sapiens, UniProt P09619); test: Inhibition of PDGFRbeta (unknown origin)
Sequence of Platelet-derived growth factor receptor beta (P09619 whole entry): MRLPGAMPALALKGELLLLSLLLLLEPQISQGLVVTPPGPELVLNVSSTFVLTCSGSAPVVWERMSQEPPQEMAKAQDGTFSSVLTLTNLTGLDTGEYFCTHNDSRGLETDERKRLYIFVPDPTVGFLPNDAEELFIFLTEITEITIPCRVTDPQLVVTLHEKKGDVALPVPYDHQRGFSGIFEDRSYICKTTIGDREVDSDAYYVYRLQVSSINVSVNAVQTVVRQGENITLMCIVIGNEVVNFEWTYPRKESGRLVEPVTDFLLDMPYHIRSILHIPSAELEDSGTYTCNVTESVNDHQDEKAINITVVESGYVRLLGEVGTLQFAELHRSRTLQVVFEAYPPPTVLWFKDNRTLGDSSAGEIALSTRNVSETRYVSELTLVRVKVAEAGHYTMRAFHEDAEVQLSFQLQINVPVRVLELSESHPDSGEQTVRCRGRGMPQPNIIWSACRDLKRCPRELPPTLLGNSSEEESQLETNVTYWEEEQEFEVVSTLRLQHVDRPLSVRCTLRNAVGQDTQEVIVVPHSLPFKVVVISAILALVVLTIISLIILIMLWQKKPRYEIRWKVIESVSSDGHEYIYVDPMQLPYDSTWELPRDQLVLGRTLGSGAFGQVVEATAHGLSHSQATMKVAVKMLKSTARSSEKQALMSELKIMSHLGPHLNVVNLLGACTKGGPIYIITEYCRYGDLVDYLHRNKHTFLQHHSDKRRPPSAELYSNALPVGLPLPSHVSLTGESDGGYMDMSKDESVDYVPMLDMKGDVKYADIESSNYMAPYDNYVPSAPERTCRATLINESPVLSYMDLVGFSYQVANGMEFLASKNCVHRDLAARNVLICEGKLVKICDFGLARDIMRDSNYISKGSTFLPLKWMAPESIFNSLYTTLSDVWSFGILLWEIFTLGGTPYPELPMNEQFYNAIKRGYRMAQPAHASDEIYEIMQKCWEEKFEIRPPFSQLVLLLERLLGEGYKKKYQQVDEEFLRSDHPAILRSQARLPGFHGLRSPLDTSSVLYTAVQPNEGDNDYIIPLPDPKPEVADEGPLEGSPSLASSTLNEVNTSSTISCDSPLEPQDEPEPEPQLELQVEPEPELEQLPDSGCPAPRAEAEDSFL

Mus musculus [25] = test: In vivo inhibition of mTORC1-mediated phosphorylation of 4EBP1 at ([…]) in human PC3 cells xenografted into athymic nude mouse at 100 mg/kg, po after 8 hrs by Western blotting analysis relative to control; assay type: functional; conditions: PC-3, 8 h; summary of the method: as §3
Mus musculus [26] = test: In vivo inhibition of mTORC1-mediated phosphorylation of 4EBP1 at ([…]) in human PC3 cells xenografted into athymic nude mouse at 100 mg/kg, po after 4 hrs by Western blotting analysis relative to control; assay type: functional; conditions: PC-3, 4 h; summary of the method: as §3
Mus musculus [27] = test: In vivo inhibition of mTORC1-mediated phosphorylation of 4EBP1 at ([…]) in human PC3 cells xenografted into athymic nude mouse at 100 mg/kg, po after 1 hr by Western blotting analysis relative to control; assay type: functional; conditions: PC-3, 1 h; summary of the method: as §3
Mus musculus [28] = test: In vivo inhibition of mTORC2-mediated phosphorylation of AKT at […] in human PC3 cells xenografted into athymic nude mouse at 100 mg/kg, po after 16 hrs by Western blotting analysis relative to control; assay type: functional; conditions: PC-3, 16 h
Summary of the method: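 Human PC-3 cells were implanted subcutaneously into the hindflank of male nude mice aged 5−8 weeks, at 3 × 10^6 cells (passages 10−14, >95% viability) in ice-cold HBSS. At a tumor size of 200−500 mg, mice got one oral 100 mg/kg dose. Tumors were taken at 1, 4, 8, 16, 24 and 32 h. Lysates (n = 5 per group) were pooled, and phospho-AKT (T308) was read by Western blot, normalized to α-tubulin.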

`Cc1c(C(=O)N2CCOc3ccc(-c4ccc(N)nc4)cc3C2)ccc(S(C)(=O)=O)c1F` gave a concentration at 1 h [1] of 34.4 µM, an inhibition in vivo at 100 mg/kg (Mus musculus [2]) of -24% and an inhibition in vivo at 100 mg/kg (Mus musculus [3]) of 98%. For the same compound, the inhibition in vivo at 100 mg/kg (Mus musculus [4]) was 93%, the inhibition in vivo at 100 mg/kg (Mus musculus [5]) was 33% and the IC50 [6] was > 3.5 µM. The IC50 [7] was > 3.5 µM, the IC50 [8] was > 3.5 µM and the inhibition [9] was “Active”. It also gave a bioavailability [10] of 53.4%, a Vd [11] of 3.15 L/kg and a clearance [12] of 84.2 mL/min/kg. It also gave a half-life [13] of 51.6 min, an AUC(0-inf) [14] of 1.31 µM·h and an AUC(0-inf) [15] of 0.7 µM·h. For the same compound, the AUC(0-inf) [16] was 8 µM·h, the Cp (Plasma [17]) was “BLD” and the Cp (Plasma [18]) was “BLD”. The remaining at 0.5 h [19] was 78%, the remaining at 0.5 h [20] was 82% and the fraction unbound at 5 µM [21] was 0.16. For the same compound, the fraction unbound at 5 µM [22] was 0.11, the Papp [23] was 15.1 ×10⁻⁶ cm/s and the IC50 (Casein kinase II) was > 10 µM. For the same compound, the IC50 [24] was > 3.5 µM, the inhibition in vivo at 100 mg/kg (Mus musculus [25]) was 92% and the inhibition in vivo at 100 mg/kg (Mus musculus [26]) was 84%. The inhibition in vivo at 100 mg/kg (Mus musculus [27]) was 94% and the inhibition in vivo at 100 mg/kg (Mus musculus [28]) was 36%.
